Laboratory results: ChEMBL document CHEMBL1151705, “Novel azalides derived from 16-membered macrolides. Part II: Isolation of the linear 9-formylcarboxylic acid and its sequential macrocyclization with an amino alcohol or an azidoamine” (2008)
Values after ≈ are worked out from the molar mass of the structure shown.

What was measured:
Assay type in all cases: functional
Streptococcus pyogenes [1] = assay: Antimicrobial activity against Streptococcus pyogenes 2 constitutively expressing ermB after 20 hrs by agar dilution method
How it was run: (§1)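 Streptococci, H. influenzae and M. catarrhalis were precultured on blood agar plates. Suspensions of about 10⁶ CFU/ml were inoculated onto sensitivity disk agar supplemented with 5% horse blood and incubated at 37 °C for 20 h. MIC was read as the lowest drug concentration with no visible growth.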

Streptococcus pneumoniae [2] = assay: Antimicrobial activity against Streptococcus pneumoniae 9 expressing mefA after 20 hrs by agar dilution method; conditions: Streptococcus pneumoniae, 20 h; read-out: MIC; how it was run: as §1
Staphylococcus aureus [3] = assay: Antimicrobial activity against Staphylococcus aureus 6 expressing inducible ermB after 20 hrs by agar dilution method
How it was run: (§2)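 Agar dilution MIC. S. aureus seed culture was grown in sensitivity test broth. Cell suspension (about 10⁶ CFU/ml) was inoculated onto sensitivity disk agar with 5% horse blood and incubated at 37 °C for 20 h. MIC was the lowest drug concentration that prevented visible growth.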

Streptococcus pyogenes [4] = assay: Antimicrobial activity against drug-susceptible Streptococcus pyogenes 1 after 20 hrs by agar dilution method; conditions: Streptococcus pyogenes, 20 h; read-out: MIC; how it was run: as §1
Streptococcus pneumoniae [5] = assay: Antimicrobial activity against Streptococcus pneumoniae 6 constitutively expressing ermB after 20 hrs by agar dilution method; conditions: Streptococcus pneumoniae, 20 h; read-out: MIC; how it was run: as §1
Staphylococcus aureus [6] = assay: Antimicrobial activity against drug-susceptible Staphylococcus aureus 2 after 20 hrs by agar dilution method; conditions: Staphylococcus aureus, 20 h; read-out: MIC; how it was run: as §2
Haemophilus influenzae [7] = assay: Antimicrobial activity against drug-susceptible Haemophilus influenzae 3 after 20 hrs by agar dilution method; conditions: Haemophilus influenzae, 20 h; read-out: MIC; how it was run: as §1
Moraxella catarrhalis [8] = assay: Antimicrobial activity against drug-susceptible Moraxella catarrhalis 1 after 20 hrs by agar dilution method; conditions: Moraxella catarrhalis, 20 h; read-out: MIC; how it was run: as §1
Haemophilus influenzae [9] = assay: Antimicrobial activity against drug-susceptible Haemophilus influenzae 2 after 20 hrs by agar dilution method; conditions: Haemophilus influenzae, 20 h; read-out: MIC; how it was run: as §1
Staphylococcus aureus [10] = assay: Antimicrobial activity against drug-susceptible Staphylococcus aureus 209P JC-1 after 20 hrs by agar dilution method; conditions: Staphylococcus aureus, 209P, 20 h; read-out: MIC; how it was run: as §2
Streptococcus pneumoniae [11] = assay: Antimicrobial activity against Streptococcus pneumoniae 5 constitutively expressing ermB/mefA after 20 hrs by agar dilution method; conditions: Streptococcus pneumoniae, 20 h; read-out: MIC; how it was run: as §1
Haemophilus influenzae [12] = assay: Antimicrobial activity against drug-susceptible Haemophilus influenzae 4 after 20 hrs by agar dilution method; conditions: Haemophilus influenzae, 20 h; read-out: MIC; how it was run: as §1
Moraxella catarrhalis [13] = assay: Antimicrobial activity against drug-susceptible Moraxella catarrhalis 2 after 20 hrs by agar dilution method; conditions: Moraxella catarrhalis, 20 h; read-out: MIC; how it was run: as §1
Streptococcus pyogenes [14] = assay: Antimicrobial activity against Streptococcus pyogenes 3 expressing mefA after 20 hrs by agar dilution method; conditions: Streptococcus pyogenes, 20 h; read-out: MIC; how it was run: as §1
Streptococcus pneumoniae [15] = assay: Antimicrobial activity against Streptococcus pneumoniae 10 expressing mefA after 20 hrs by agar dilution method; conditions: Streptococcus pneumoniae, 20 h; read-out: MIC; how it was run: as §1
Streptococcus pneumoniae [16] = assay: Antimicrobial activity against drug-susceptible Streptococcus pneumoniae DP1 Type1 after 20 hrs by agar dilution method; conditions: Streptococcus pneumoniae, 20 h; read-out: MIC; how it was run: as §1
Haemophilus influenzae [17] = assay: Antimicrobial activity against drug-susceptible Haemophilus influenzae 1 after 20 hrs by agar dilution method; conditions: Haemophilus influenzae, 20 h; read-out: MIC; how it was run: as §1
Streptococcus pneumoniae [18] = assay: Antimicrobial activity against Streptococcus pneumoniae 7 expressing inducible ermB after 20 hrs by agar dilution method; conditions: Streptococcus pneumoniae, 20 h; read-out: MIC; how it was run: as §1
Staphylococcus aureus [19] = assay: Antimicrobial activity against drug-susceptible Staphylococcus aureus 3 after 20 hrs by agar dilution method; conditions: Staphylococcus aureus, 20 h; read-out: MIC; how it was run: as §2
Streptococcus pneumoniae [20] = assay: Antimicrobial activity against drug-susceptible Streptococcus pneumoniae 2 after 20 hrs by agar dilution method; conditions: Streptococcus pneumoniae, 20 h; read-out: MIC; how it was run: as §1
Staphylococcus aureus [21] = assay: Antimicrobial activity against Staphylococcus aureus 5 expressing inducible ermB after 20 hrs by agar dilution method; conditions: Staphylococcus aureus, 20 h; read-out: MIC; how it was run: as §2
Staphylococcus aureus [22] = assay: Antimicrobial activity against Staphylococcus aureus 4 constitutively expressing ermA after 20 hrs by agar dilution method; how it was run: as §2
Streptococcus pneumoniae [23] = assay: Antimicrobial activity against Streptococcus pneumoniae 8 expressing inducible ermB after 20 hrs by agar dilution method; conditions: Streptococcus pneumoniae, 20 h; read-out: MIC; how it was run: as §1

Row | Compound | MIC (Streptococcus pyogenes [1]) [µg/mL] | MIC (Streptococcus pneumoniae [2]) [µg/mL] | MIC (Staphylococcus aureus [3]) [µg/mL] | MIC (Streptococcus pyogenes [4]) [µg/mL] | MIC (Staphylococcus aureus [6]) [µg/mL] | MIC (Haemophilus influenzae [7]) [µg/mL] | MIC (Moraxella catarrhalis [8]) [µg/mL] | MIC (Haemophilus influenzae [9]) [µg/mL] | MIC (Staphylococcus aureus [10]) [µg/mL] | MIC (Streptococcus pneumoniae [11]) [µg/mL] | MIC (Haemophilus influenzae [12]) [µg/mL] | MIC (Moraxella catarrhalis [13]) [µg/mL] | MIC (Streptococcus pyogenes [14]) [µg/mL] | MIC (Streptococcus pneumoniae [15]) [µg/mL] | MIC (Streptococcus pneumoniae [16]) [µg/mL] | MIC (Haemophilus influenzae [17]) [µg/mL] | MIC (Streptococcus pneumoniae [18]) [µg/mL] | MIC (Staphylococcus aureus [19]) [µg/mL] | MIC (Streptococcus pneumoniae [20]) [µg/mL] | MIC (Staphylococcus aureus [21]) [µg/mL] | also measured
1 | CCOC(=O)[C@H]1[C@H](C)O[C@@H](O[C@H]2[C@H](N(C)C)[C@@H](O)[C@H](O[C@H]3[C@@H](CC=O)C[C@@H](C)[C@@H](O)CN(CCCCc4ccccc4)CCCNC(=O)C[C@@H](OC(=O)CC)[C@@H]3OC)O[C@@H]2C)C[C@@]1(C)OC(C)=O | > 128 | 0.25 (≈ 0.259 µM) | 0.5 (≈ 0.519 µM) | 0.13 (≈ 0.135 µM) | 1 (≈ 1.04 µM) | 2 (≈ 2.07 µM) | 0.13 (≈ 0.135 µM) | 0.5 (≈ 0.519 µM) | 0.25 (≈ 0.259 µM) | > 128 | 4 (≈ 4.15 µM) | 0.25 (≈ 0.259 µM) | 0.5 (≈ 0.519 µM) | 0.25 (≈ 0.259 µM) | 0.13 (≈ 0.135 µM) | 8 (≈ 8.3 µM) | 16 (≈ 16.6 µM) | 0.25 (≈ 0.259 µM) | 0.25 (≈ 0.259 µM) | 0.25 (≈ 0.259 µM) | MIC (Streptococcus pneumoniae [5]): > 128 µg/mL; MIC (Staphylococcus aureus [22]): > 128 µg/mL; MIC (Streptococcus pneumoniae [23]): 16 µg/mL (≈ 16.6 µM)
2 | CCOC(=O)[C@H]1[C@H](C)O[C@@H](O[C@H]2[C@H](N(C)C)[C@@H](O)[C@H](O[C@H]3[C@@H](CC=O)C[C@@H](C)[C@@H](O)CN(CCCc4ccnc5ccccc45)CC[C@@H](C)OC(=O)C[C@@H](OC(=O)CC)[C@@H]3OC)O[C@@H]2C)C[C@@]1(C)OC(C)=O | > 128 | 0.13 (≈ 0.128 µM) | 0.25 (≈ 0.246 µM) | 0.06 (≈ 0.059 µM) | 0.5 (≈ 0.492 µM) | 8 (≈ 7.87 µM) | 0.25 (≈ 0.246 µM) | 1 (≈ 0.984 µM) | 0.13 (≈ 0.128 µM) | > 128 | 8 (≈ 7.87 µM) | 0.25 (≈ 0.246 µM) | 0.13 (≈ 0.128 µM) | 0.13 (≈ 0.128 µM) | 0.06 (≈ 0.059 µM) | 16 (≈ 15.7 µM) | 4 (≈ 3.94 µM) | 0.25 (≈ 0.246 µM) | 0.06 (≈ 0.059 µM) | 0.13 (≈ 0.128 µM) | MIC (Streptococcus pneumoniae [5]): > 128 µg/mL; MIC (Staphylococcus aureus [22]): > 128 µg/mL; MIC (Streptococcus pneumoniae [23]): 8 µg/mL (≈ 7.87 µM)
3 | CCC(=O)O[C@@H]1CC(=O)NCCCN(CCCc2ccnc3ccccc23)C[C@H](O)[C@H](C)C[C@H](CC=O)[C@H](O[C@@H]2O[C@H](C)[C@@H](O)[C@H](N(C)C)[C@H]2O)[C@H]1OC | > 128 | 32 (≈ 42.2 µM) | 64 (≈ 84.3 µM) | 16 (≈ 21.1 µM) | 32 (≈ 42.2 µM) | 64 (≈ 84.3 µM) | 8 (≈ 10.5 µM) | 8 (≈ 10.5 µM) | 64 (≈ 84.3 µM) | > 128 | 128 (≈ 169 µM) | 8 (≈ 10.5 µM) | 128 (≈ 169 µM) | 32 (≈ 42.2 µM) | 16 (≈ 21.1 µM) | 64 (≈ 84.3 µM) | > 128 | 64 (≈ 84.3 µM) | 16 (≈ 21.1 µM) | 64 (≈ 84.3 µM) | MIC (Streptococcus pneumoniae [5]): > 128 µg/mL; MIC (Staphylococcus aureus [22]): > 128 µg/mL; MIC (Streptococcus pneumoniae [23]): > 128 µg/mL
4 | CCOC(=O)[C@H]1[C@H](C)O[C@@H](O[C@H]2[C@H](N(C)C)[C@@H](O)[C@H](O[C@H]3[C@@H](CC=O)C[C@@H](C)[C@@H](OC(C)=O)CN(CCCCc4ccccc4)CCCOC(=O)C[C@@H](OC(=O)CC)[C@@H]3OC)O[C@@H]2C)C[C@@]1(C)OC(C)=O | > 128 | 0.5 (≈ 0.496 µM) | 1 (≈ 0.993 µM) | 0.25 (≈ 0.248 µM) | 1 (≈ 0.993 µM) | 4 (≈ 3.97 µM) | 0.25 (≈ 0.248 µM) | 2 (≈ 1.99 µM) | 0.5 (≈ 0.496 µM) | > 128 | 8 (≈ 7.94 µM) | 0.5 (≈ 0.496 µM) | 0.25 (≈ 0.248 µM) | 0.25 (≈ 0.248 µM) | 0.25 (≈ 0.248 µM) | > 128 | 8 (≈ 7.94 µM) | 0.5 (≈ 0.496 µM) | 0.25 (≈ 0.248 µM) | 0.5 (≈ 0.496 µM) | MIC (Staphylococcus aureus [22]): > 128 µg/mL; MIC (Streptococcus pneumoniae [23]): 32 µg/mL (≈ 31.8 µM)
5 | CCC(=O)O[C@@H]1CC(=O)O[C@H](C)C/C=C/C=C/[C@H](OC(C)=O)[C@H](C)C[C@H](CC=O)[C@H](O[C@@H]2O[C@H](C)[C@@H](O[C@H]3C[C@@](C)(OC(C)=O)[C@@H](OC(=O)CC)[C@H](C)O3)[C@H](N(C)C)[C@H]2O)[C@H]1OC [MIOCAMYCIN] | > 128 | 0.5 (≈ 0.557 µM) | 1 (≈ 1.11 µM) | 0.25 (≈ 0.278 µM) | 1 (≈ 1.11 µM) | 32 (≈ 35.6 µM) | 1 (≈ 1.11 µM) | 2 (≈ 2.23 µM) | 0.5 (≈ 0.557 µM) | > 128 | 16 (≈ 17.8 µM) | 2 (≈ 2.23 µM) | 0.5 (≈ 0.557 µM) | 0.5 (≈ 0.557 µM) | 0.25 (≈ 0.278 µM) | 64 (≈ 71.3 µM) | 64 (≈ 71.3 µM) | 0.5 (≈ 0.557 µM) | 0.5 (≈ 0.557 µM) | 0.5 (≈ 0.557 µM) | MIC (Streptococcus pneumoniae [5]): > 128 µg/mL; MIC (Staphylococcus aureus [22]): > 128 µg/mL; MIC (Streptococcus pneumoniae [23]): 128 µg/mL (≈ 143 µM)
